Drawing on ChEMBL document CHEMBL1125563, “Selective, centrally acting serotonin 5-HT2 antagonists. 1. 2- and 6-substituted 1-phenyl-3-(4-piperidinyl)-1H-indoles” (J Med Chem, 1992), this text covers ED50 and IC50 for eleven compounds.

Test [1] relates to Rattus norvegicus. Nature of the test: Compound was evaluated for the inhibition of quipazine-induced head twitches after 24 hr (administered subcutaneously). It counts as functional. Particulars: sc.
Test [2] addresses T1, Adrenergic receptor alpha-1 (Rattus norvegicus, UniProt P15823+P23944+P43140).
T1 sequence (P15823 whole entry): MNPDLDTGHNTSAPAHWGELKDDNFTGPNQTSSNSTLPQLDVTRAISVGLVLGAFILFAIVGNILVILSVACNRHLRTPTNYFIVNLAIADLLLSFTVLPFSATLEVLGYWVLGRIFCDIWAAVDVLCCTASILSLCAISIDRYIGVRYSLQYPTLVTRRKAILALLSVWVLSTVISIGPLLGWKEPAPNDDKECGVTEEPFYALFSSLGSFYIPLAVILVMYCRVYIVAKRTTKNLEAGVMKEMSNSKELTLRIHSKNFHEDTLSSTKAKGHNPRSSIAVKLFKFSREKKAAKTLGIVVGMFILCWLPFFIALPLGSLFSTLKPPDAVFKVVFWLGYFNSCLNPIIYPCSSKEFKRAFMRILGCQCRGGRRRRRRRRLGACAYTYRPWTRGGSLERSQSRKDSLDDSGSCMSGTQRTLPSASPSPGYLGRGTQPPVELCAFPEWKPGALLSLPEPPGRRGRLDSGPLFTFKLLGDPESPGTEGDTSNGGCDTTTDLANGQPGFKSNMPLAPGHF
T1 sequence (P23944 whole entry): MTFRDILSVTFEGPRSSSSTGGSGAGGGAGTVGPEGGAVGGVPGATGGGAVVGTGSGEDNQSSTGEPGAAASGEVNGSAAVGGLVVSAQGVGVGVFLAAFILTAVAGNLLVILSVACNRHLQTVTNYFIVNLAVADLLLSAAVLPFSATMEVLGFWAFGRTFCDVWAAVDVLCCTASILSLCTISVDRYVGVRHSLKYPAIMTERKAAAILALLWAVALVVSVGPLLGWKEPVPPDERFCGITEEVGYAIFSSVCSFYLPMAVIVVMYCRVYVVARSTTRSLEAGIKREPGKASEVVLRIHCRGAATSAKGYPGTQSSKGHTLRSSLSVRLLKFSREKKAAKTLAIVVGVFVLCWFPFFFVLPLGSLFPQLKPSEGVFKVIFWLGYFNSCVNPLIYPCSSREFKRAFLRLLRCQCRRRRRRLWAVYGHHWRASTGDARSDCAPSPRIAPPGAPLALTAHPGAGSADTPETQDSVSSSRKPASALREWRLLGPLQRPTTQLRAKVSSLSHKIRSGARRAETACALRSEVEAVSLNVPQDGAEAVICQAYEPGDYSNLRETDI
T1 sequence (P43140 whole entry): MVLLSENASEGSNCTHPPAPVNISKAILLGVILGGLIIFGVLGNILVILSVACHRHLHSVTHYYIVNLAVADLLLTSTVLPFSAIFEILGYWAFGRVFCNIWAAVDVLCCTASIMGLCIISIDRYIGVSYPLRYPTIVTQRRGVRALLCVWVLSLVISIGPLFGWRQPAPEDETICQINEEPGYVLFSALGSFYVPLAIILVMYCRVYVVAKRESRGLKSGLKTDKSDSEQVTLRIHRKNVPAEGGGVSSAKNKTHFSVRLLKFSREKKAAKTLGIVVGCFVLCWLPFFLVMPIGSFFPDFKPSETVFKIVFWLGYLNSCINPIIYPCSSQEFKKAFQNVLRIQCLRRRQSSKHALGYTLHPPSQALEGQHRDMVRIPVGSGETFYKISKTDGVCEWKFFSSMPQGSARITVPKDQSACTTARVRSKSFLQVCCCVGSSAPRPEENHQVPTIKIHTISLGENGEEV
In words: Displacement of [3H]prazosin from Alpha-1 adrenergic receptor of whole rat brain membranes. It counts as cell membranes, Membrane. The method in brief:
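α1 adrenoceptor binding measured as displacement of [3H]prazosin from whole rat brain membranes. Five test-drug concentrations spanning three decades in triplicate, two full curves; IC50 from log concentration-effect curves, logarithmic mean of at least two determinations.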
In general terms: In a radioligand displacement assay an active substance lowers the binding of a labelled ligand.

Test [3] deals with Rattus norvegicus. Nature of the test: Compound was evaluated for the inhibition of quipazine-induced head twitches after 2 h (administered subcutaneously). Particulars: sc. The format is functional.
Test [4] concerns the target Serotonin 2 (5-HT2) receptor (Rattus norvegicus, UniProt P30994+P08909+P14842). In words: Displacement of [3H]ketanserin from 5-hydroxytryptamine 2 receptor from rat cortical membranes. It counts as cell membranes, Membrane. The essentials:
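[3H]ketanserin displacement from rat cortical membranes (5-HT2). Five concentrations across three decades in triplicate, two full curves; IC50 estimated on a log-concentration scale, given as logarithmic mean of at least two determinations.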

For the next test, the target named is D(2) dopamine receptor (Rattus norvegicus, UniProt P61169). Nature of the test: Displacement of [3H]-spiperone from Dopamine receptor D2 from rat striatal membranes. The format is cell membranes, Membrane. The essentials: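 [3H]spiperone displacement from rat striatal membranes (D2). Five test-drug concentrations over three decades, in triplicate, two full curves; IC50 from log concentration-effect curves, reported as logarithmic mean of at least two determinations.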
Sequence of D(2) dopamine receptor (P61169 whole entry): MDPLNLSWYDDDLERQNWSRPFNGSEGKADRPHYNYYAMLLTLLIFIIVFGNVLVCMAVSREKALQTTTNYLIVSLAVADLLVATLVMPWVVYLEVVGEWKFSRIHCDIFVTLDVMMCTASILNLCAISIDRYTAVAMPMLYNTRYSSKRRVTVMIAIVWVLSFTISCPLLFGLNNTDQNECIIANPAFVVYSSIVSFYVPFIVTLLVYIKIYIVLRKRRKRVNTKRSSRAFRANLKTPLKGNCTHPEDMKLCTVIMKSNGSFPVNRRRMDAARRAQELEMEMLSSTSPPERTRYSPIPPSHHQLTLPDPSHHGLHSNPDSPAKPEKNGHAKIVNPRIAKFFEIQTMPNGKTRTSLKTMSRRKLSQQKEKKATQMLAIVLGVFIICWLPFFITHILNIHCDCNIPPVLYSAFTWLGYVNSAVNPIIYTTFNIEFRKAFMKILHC

Test [5] deals with Rattus norvegicus. Nature of the test: Compound was evaluated for the inhibition of quipazine-induced head twitches after 24 h (administered subcutaneously); 0.0042-0.061. Conditions: sc.
Test [6] is filed under the species Mus musculus. Nature of the test: Compound was evaluated for the inhibition of isolation-induced aggression at a threshold of 180 seconds. It counts as functional. The method in brief:
(§1)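 Isolated male NMRI mice (3 weeks) trained to attack a nonaggressive intruder of the same strain; only mice with attack latency <25 s included. Pretested just before dosing and 2 h after sc test substance; observation maximum 180 s; at least eight mice per dose.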

Test [7] is filed under the species Mus musculus. Nature of the test: Compound was evaluated for the inhibition of isolation-induced aggression at a threshold of, 90 seconds. It counts as functional. The essentials:
as §1

For test [8], the system named is Rattus norvegicus. Nature of the test: Compound was evaluated for the inhibition of pergolide-induced reactions after 2 hr (administered subcutaneously). The format is functional. Conditions: sc. The essentials:
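Male Wistar rats with unilateral 6-OHDA lesions; test drug sc 2 h before pergolide (0.05 µmol/kg sc) to induce contralateral circling. Effect of each dose expressed as percent of mean of control sessions 1 week before and 1 week after, per rat; at least four rats per dose; ED50 by log-probit analysis.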

The subject of test [9] is Rattus norvegicus. In words: Compound was evaluated for the inhibition of quipazine-induced head twitches after 2 h (administered subcutaneously); 0.11-0.29. It counts as functional. Conditions: sc.
The subject of test [10] is Rattus norvegicus. In words: Compound was evaluated for the inhibition of quipazine-induced head twitches after 24 hr (administered perorally); 0.014-0.074. The format is functional. Particulars: po.
For test [11], the system named is Rattus norvegicus. In words: Compound was evaluated for the inhibition of quipazine-induced head twitches after 2 hr (administered subcutaneously); 0.018-0.096. It counts as functional. Particulars: sc.
Test [12] has as its system Rattus norvegicus. In words: Compound was evaluated for the inhibition of quipazine-induced head twitches after 24 h (administered perorally); 0.056-0.22. The format is functional. Particulars: po.
In test [13] the test system is Rattus norvegicus. Nature of the test: Compound was evaluated for the inhibition of quipazine-induced head twitches after 24 hr (administered subcutaneously); 0.010-0.12. The format is functional. Particulars: sc.
The species named for test [14] is Mus musculus. Nature of the test: Compound was evaluated for the inhibition of isolation-induced aggression at a threshold of,90 seconds. The format is functional. The essentials: as §1
Test [15] relates to Rattus norvegicus. Nature of the test: Compound was evaluated for the inhibition of quipazine-induced head twitches after 24 hr (administered subcutaneously); 0.0027-0.031. It counts as functional. Conditions: sc.
The subject of test [16] is Rattus norvegicus. In words: Compound was evaluated for the inhibition of quipazine-induced head twitches after 2 hr (administered subcutaneously); 0.010-0.24. It counts as functional. Conditions: sc.
The test system of test [17] is Rattus norvegicus. In words: Compound was evaluated for the inhibition of quipazine-induced head twitches after 24 hr (administered perorally); 0.010-0.048. It counts as functional. Particulars: po.

A word on the ED50: it is the dose at which the effect has come halfway, by size or by number of responders. Higher therefore signals a need for a large dose. Usually IC50 stands for the concentration needed to halve the response being measured. A low value points to greater potency. Turning to `CC(C)c1ccc2c(C3CCN(CCN4CCN(C(C)C)C4=O)CC3)cn(-c3ccc(F)cc3)c2c1`, the median effective dose (ED50) with Rattus norvegicus [1] was above 4.3 µmol/kg; in the test on Rattus norvegicus [3] it was above 0.54 µmol/kg. In addition, the results for the 50% inhibitory concentration (IC50) in [2] and in test [4] were 730 nM and 16 nM, respectively.
For `CC(C)c1ccc2c(C3CCN(CCN4CCNC4=O)CC3)cn(-c3ccc(F)cc3)c2c1`, the IC50 in test [2] was 250 nM; on D(2) dopamine receptor, 2600 nM; in test [4], 18 nM.
Take `Cc1ccc2c(C3CCN(CCN4CCNC4=O)CC3)cn(-c3ccc(F)cc3)c2c1`: the figures for the concentration for half-maximal inhibition (IC50) in test [2] and in test [4] were 24 nM and 0.82 nM, respectively.
On the same counts, the results for `Cc1ccc2c(C3CCN(CCN4CCN(C(C)C)C4=O)CC3)cn(-c3ccc(Cl)cc3)c2c1` are 450 nM and 6 nM.
`CC(C)N1CCN(CCN2CCC(c3cn(-c4ccc(F)cc4)c4cc(C(F)(F)F)ccc34)CC2)C1=O`: the results for the IC50 in [2] and in test [4] were 91 nM and 2.9 nM, respectively.
For `CC(C)NC(=O)N(C)CCN1CCC(c2cn(-c3ccc(F)cc3)c3cc(Cl)ccc23)CC1`, the ED50 in the test on Rattus norvegicus [5] is 0.016 µmol/kg; in the test listed under Mus musculus [6], above 21 µmol/kg; in the test filed under Mus musculus [7] it was above 21 µmol/kg; in the test on Rattus norvegicus [8], above 21 µmol/kg; with Rattus norvegicus [9] it was 0.18 µmol/kg; in the test on Rattus norvegicus [10], 0.032 µmol/kg. Moreover, the figures for the IC50 (in [2]; at D(2) dopamine receptor; in [4]) were 26 nM, 74 nM and 2.2 nM, respectively.
Turning to `Cc1ccc2c(C3CCN(CCN4CCN(C(C)C)C4=O)CC3)cn(-c3ccc(F)cc3)c2c1`, the 50% effective dose (ED50) is 0.042 µmol/kg with Rattus norvegicus [11]; 7.3 µmol/kg in the test listed under Mus musculus [6]; above 18 µmol/kg in the test on Rattus norvegicus [8]; 0.11 µmol/kg with Rattus norvegicus [12]; 0.036 µmol/kg in the test with Rattus norvegicus [13]; 13 µmol/kg in the test filed under Mus musculus [14]. Further, the half-maximal inhibitory concentration (IC50) in [2] is 85 nM; in [4], 1.6 nM.
With `CNC(=O)N(C)CCN1CCC(c2cn(-c3ccc(F)cc3)c3cc(Cl)ccc23)CC1`, the ED50 was 0.0092 µmol/kg in the test with Rattus norvegicus [15]; above 23 µmol/kg in the test listed under Mus musculus [6]; above 23 µmol/kg in the test filed under Mus musculus [7]; 0.049 µmol/kg with Rattus norvegicus [16]; above 23 µmol/kg in the test on Rattus norvegicus [8]; 0.022 µmol/kg in the test on Rattus norvegicus [17]. Besides, the figures for the IC50 (in test [2]; at D(2) dopamine receptor; in test [4]) were 16 nM, 82 nM and 1.6 nM, respectively.
Regarding `Cc1ccc2c(C3CCN(CCNC(=O)NC(C)C)CC3)cn(-c3ccc(F)cc3)c2c1`, the figures for the IC50 in [2] and in test [4] were 76 nM and 1.8 nM, respectively.
Turning to `Cc1ccc2c(C3CCN(CCN4CCN(C(C)C)C4=O)CC3)c[nH]c2c1`, the concentration for half-maximal inhibition (IC50) in test [2] turned out to be 27 nM; on D(2) dopamine receptor, 590 nM; in test [4] it was 60 nM. For the same compound, the 50% effective dose (ED50) with Rattus norvegicus [3] is above 0.84 µmol/kg.
Consider `CC(C)N1CCN(CCN2CCC(c3cn(-c4ccccc4F)c4cc(Cl)ccc34)CC2)C1=O`, for which the results for the 50% inhibitory concentration (IC50) in test [2] and in test [4] were 120 nM and 3.7 nM, respectively.
